Results of several laboratories.
Protocols differ between the studies behind these lines.
Target: Membrane-associated tyrosine- and threonine-specific cdc2-inhibitory kinase (PKMYT1, Homo sapiens, UniProt Q99640)
Residues used in one study (Q99640 1-499): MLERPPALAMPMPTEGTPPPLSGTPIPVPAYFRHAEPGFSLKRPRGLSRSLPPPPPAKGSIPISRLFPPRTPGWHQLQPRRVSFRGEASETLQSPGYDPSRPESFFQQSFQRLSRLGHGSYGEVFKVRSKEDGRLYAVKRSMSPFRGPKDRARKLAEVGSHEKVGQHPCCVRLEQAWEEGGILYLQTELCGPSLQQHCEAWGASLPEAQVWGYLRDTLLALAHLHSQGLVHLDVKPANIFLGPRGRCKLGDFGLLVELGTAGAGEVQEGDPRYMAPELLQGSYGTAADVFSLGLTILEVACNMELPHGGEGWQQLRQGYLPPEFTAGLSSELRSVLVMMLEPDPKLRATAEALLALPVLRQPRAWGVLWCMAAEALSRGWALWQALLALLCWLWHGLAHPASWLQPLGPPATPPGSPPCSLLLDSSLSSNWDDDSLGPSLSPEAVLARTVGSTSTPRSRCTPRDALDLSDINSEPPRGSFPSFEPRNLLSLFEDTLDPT

SMILES	observed	mode	method	tested at	measurement	result
CC(C)(C)c1nc(-c2cccc(NS(=O)(=O)c3c(F)cccc3F)c2F)c(-c2ccnc(N)n2)s1	enzyme activity	inhibitor	radiometric	1 µM	remaining activity	88%
c1cnn2ncc(-c3ccnc(N4CCC45COC5)n3)c2c1	binding			1 µM	remaining binding	97%
Nc1ncnc2occ(-c3ccc(NC(=O)Nc4cc(C(F)(F)F)ccc4F)cc3)c12	cell-free assay	inhibitor		20 µM	remaining signal	75%
CNCc1ccccc1-c1csc([C@H](C)Nc2nc(C)nc3cc(OC)c(OC)cc23)c1	cell-free assay		competition with immobilised ligand	1 µM	remaining binding	100%
C=CCn1c(=O)c2cnc(Nc3ccc(N4CCN(C)CC4)cc3)nc2n1-c1cccc(C(C)(C)O)n1	thermal stability		DSF	100 µM	ΔTm	3 °C
C[C@H](NC(=O)c1cnc2n1[C@](C)(Cc1ccc(C#N)cc1)C(=O)N2c1cc(Cl)c(F)c(Cl)c1)C(=O)NC1(c2ccccn2)CC1	cell-free assay		competition with immobilised ligand	1 µM	remaining binding	79%
CC(C)(C)c1nc2c(s1)c1nc(N)ncc1c1ccc(NS(=O)(=O)c3c(F)cccc3F)c(F)c12	enzyme activity	inhibitor	radiometric	1 µM	remaining activity	84%
O=C(Nc1cnn(-c2csc(C(=O)NC3COC3)c2)c1)Nc1c(F)cccc1Cl	enzyme activity	inhibitor		5 µM	remaining activity	89.6%
Cc1ccc(C(=O)Nc2ccc(CN3CCN(C)CC3)c(C(F)(F)F)c2)cc1C#Cc1cnc2cccnn12	enzyme activity	inhibitor		23.5 nM	remaining activity	84%
O=C(Nc1cnn(-c2csc(C(=O)NC3COC3)c2)c1)Nc1ccccc1Cl	enzyme activity	inhibitor		5 µM	remaining activity	87%
C[C@@H]1CCN(c2nccc(-c3cnn4ncccc34)n2)C1	binding			1 µM	remaining binding	99%
